Converted amounts (≈) assume the structure as drawn.
Columns and labels:
Escherichia coli [1] = assay: Antibacterial activity against Escherichia coli NCIM 2065 after 18 hrs by disc diffusion method; assay type: functional
How it was run: (§1)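 Modified Kirby-Bauer disc diffusion. Plates inoculated with spore suspension (about 6 × 10⁴ spores mL^-1). Sterile 6 mm paper discs carried test samples at 10 mg mL^-1; ciprofloxacin disc as reference, DMF disc as negative control. Plates held 18 h at 37 °C. Inhibition zone diameters (mm) averaged over triplicate sets.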

Escherichia coli [2] = assay: Antibacterial activity against Escherichia coli NCIM 2065 after 18 hrs by tube dilution method; assay type: functional; details: NCIM 2065, 18 h
Eudrilus [3] = assay: Anthelmintic activity against Eudrilus sp. assessed as mean paralyzing time; assay type: functional
How it was run: (§2)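 Earthworms exposed to test suspensions at 2 mg mL^-1 (0.2% w/v), made by triturating compound with Tween 80 (0.5%) and distilled water, then mechanically stirred 30 min. Mebendazole suspension prepared alike as reference. Paralysis and death times recorded; death confirmed by no movement in 50 °C water. Means from triplicate sets.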

Aspergillus niger = assay: Antifungal activity against Aspergillus niger MUCC 177 after 48 hrs by disc diffusion method; assay type: functional
How it was run: (§3)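 Agar well diffusion on plates inoculated with spore suspension in normal saline from cultures on Sabouraud's broth. Wells punched and loaded with test samples or griseofulvin at 10 mg mL^-1, with DMSO as negative control. Incubated 48 h at 37 °C.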

Pseudomonas aeruginosa [4] = assay: Antibacterial activity against Pseudomonas aeruginosa NCIM 2034 after 18 hrs by disc diffusion method; assay type: functional; how it was run: as §1
Staphylococcus aureus [5] = assay: Antibacterial activity against Staphylococcus aureus NCIM 2079 after 18 hrs by disc diffusion method; assay type: functional; how it was run: as §1
Staphylococcus aureus [6] = assay: Antibacterial activity against Staphylococcus aureus NCIM 2079 after 18 hrs by tube dilution method; assay type: functional; details: NCIM 2079, 18 h
How it was run: (§4)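 Tube dilution MIC. Stock diluted in sterile broth to seven concentrations from 200 to 3.1 […]. Each tube inoculated with one loopful of test bacterium and incubated 18 h at 37 °C. MIC read from presence or absence of growth.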

[7] = Anthelmintic activity against Megascoplex konkanensis ICARBC 211 assessed as mean death time; assay type: functional; how it was run: as §2
Pontoscolex corethrurus [8] = assay: Anthelmintic activity against Pontoscolex corethrurus ICARBC 408 assessed as mean paralyzing time; assay type: functional; how it was run: as §2
Eudrilus [9] = assay: Anthelmintic activity against Eudrilus sp. assessed as mean death time; assay type: functional
How it was run: (§5)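 Earthworms exposed to test suspensions at 2 mg mL−1, prepared by triturating compound with Tween 80 (0.5%) and distilled water, stirring 30 min, then diluting to 0.2% w/v. Mebendazole suspension was made the same way. Death was confirmed by moving worms into 50 °C warm water and looking for movement. Mean death time (min) taken from triplicate sets.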

Bacillus subtilis [10] = assay: Antibacterial activity against Bacillus subtilis NCIM 2063 after 18 hrs by disc diffusion method; assay type: functional; how it was run: as §1
Microsporum audouinii [11] = assay: Antifungal activity against Microsporum audouinii MUCC 545 after 48 hrs by disc diffusion method; assay type: functional; how it was run: as §3
Trichophyton benhamiae [12] = assay: Antifungal activity against Trichophyton mentagrophytes MUCC 665 after 48 hrs by disc diffusion method; assay type: functional, Arthroderma benhamiae; how it was run: as §3
Candida albicans [13] = assay: Antifungal activity against Candida albicans MUCC 29 after 48 hrs by tube dilution method; assay type: functional
How it was run: (§6)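 Tube dilution MIC as for bacteria (seven concentrations, 200–3.1 […]), with DMSO in place of DMF. Tubes inoculated with fungal culture and incubated 48 h at 37 °C. MIC read from presence or absence of growth.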

[14] = Anthelmintic activity against Megascoplex konkanensis ICARBC 211 assessed as mean paralyzing time; assay type: functional; how it was run: as §2
Microsporum audouinii [15] = assay: Antifungal activity against Microsporum audouinii MUCC 545 after 48 hrs by tube dilution method; assay type: functional; how it was run: as §6
Pseudomonas aeruginosa [16] = assay: Antibacterial activity against Pseudomonas aeruginosa NCIM 2034 after 18 hrs by tube dilution method; assay type: functional; details: NCIM 2034, 18 h; how it was run: as §4
Trichophyton benhamiae [17] = assay: Antifungal activity against Trichophyton mentagrophytes MUCC 665 after 48 hrs by tube dilution method; assay type: functional, Arthroderma benhamiae; how it was run: as §6
Bacillus subtilis [18] = assay: Antibacterial activity against Bacillus subtilis NCIM 2063 after 18 hrs by tube dilution method; assay type: functional; details: NCIM 2063, 18 h; how it was run: as §4
Pontoscolex corethrurus [19] = assay: Anthelmintic activity against Pontoscolex corethrurus ICARBC 408 assessed as mean death time; assay type: functional; how it was run: as §5
Candida albicans [20] = assay: Antifungal activity against Candida albicans MUCC 29 after 48 hrs by disc diffusion method; assay type: functional; how it was run: as §3

With `COC(=O)[C@H](CCCNC(=N)N[N+](=O)[O-])NC(=O)c1cc(-c2nc3ccc([N+](=O)[O-])cc3[nH]2)ccc1O` the “inhibition zone (IZ)” value (Escherichia coli [1]) was 15 mm, the MIC (Escherichia coli [2]) was 12.5 µg/mL (≈ 24.3 µM) and the Time (Eudrilus [3]) was 17.98 min. For the same molecule, the “inhibition zone (IZ)” value (Aspergillus niger) was 18 mm, the “inhibition zone (IZ)” value (Pseudomonas aeruginosa [4]) was 19 mm and the “inhibition zone (IZ)” value (Staphylococcus aureus [5]) was 10 mm. The MIC (Staphylococcus aureus [6]) was 25 µg/mL (≈ 48.6 µM), the TIME [7] was 0.426 h and the Time (Pontoscolex corethrurus [8]) was 20.65 min. For the same molecule, the Time (Eudrilus [9]) was 28.27 min, the “inhibition zone (IZ)” value (Bacillus subtilis [10]) was 13 mm and the “inhibition zone (IZ)” value (Microsporum audouinii [11]) was 13 mm. For the same molecule, the “inhibition zone (IZ)” value (Trichophyton benhamiae [12]) was 15 mm, the MIC (Candida albicans [13]) was 12.5 µg/mL (≈ 24.3 µM) and the TIME [14] was 0.27 h. It also gave an MIC (Microsporum audouinii [15]) of 6 µg/mL (≈ 11.7 µM), an MIC (Pseudomonas aeruginosa [16]) of 6 µg/mL (≈ 11.7 µM) and an MIC (Trichophyton benhamiae [17]) of 6 µg/mL (≈ 11.7 µM). For the same molecule, the MIC (Bacillus subtilis [18]) was 6 µg/mL (≈ 11.7 µM), the Time (Pontoscolex corethrurus [19]) was 32.22 min and the “inhibition zone (IZ)” value (Candida albicans [20]) was 15 mm.
In the case of `COC(=O)[C@H](C)NC(=O)[C@@H](NC(=O)[C@H](C)NC(=O)c1cc(-c2nc3cc(C)c(C)cc3[nH]2)ccc1O)C(C)C`, the “inhibition zone (IZ)” value (Escherichia coli [1]) is reported as 16 mm, the MIC (Escherichia coli [2]) is reported as 25 µg/mL (≈ 46.5 µM) and the Time (Eudrilus [3]) is reported as 25.55 min. The “inhibition zone (IZ)” value (Aspergillus niger) was 16 mm, the “inhibition zone (IZ)” value (Pseudomonas aeruginosa [4]) was 19 mm and the “inhibition zone (IZ)” value (Staphylococcus aureus [5]) was 9 mm. The MIC (Staphylococcus aureus [6]) was 25 µg/mL (≈ 46.5 µM), the TIME [7] was 0.578 h and the Time (Pontoscolex corethrurus [8]) was 29.89 min. The Time (Eudrilus [9]) was 36.23 min, the “inhibition zone (IZ)” value (Bacillus subtilis [10]) was 13 mm and the “inhibition zone (IZ)” value (Microsporum audouinii [11]) was 10 mm. For the same molecule, the “inhibition zone (IZ)” value (Trichophyton benhamiae [12]) was 14 mm, the MIC (Candida albicans [13]) was 6 µg/mL (≈ 11.2 µM) and the TIME [14] was 0.426 h. It also gave an MIC (Microsporum audouinii [15]) of 6 µg/mL (≈ 11.2 µM), an MIC (Pseudomonas aeruginosa [16]) of 6 µg/mL (≈ 11.2 µM) and an MIC (Trichophyton benhamiae [17]) of 6 µg/mL (≈ 11.2 µM). The MIC (Bacillus subtilis [18]) was 6 µg/mL (≈ 11.2 µM), the Time (Pontoscolex corethrurus [19]) was 41.79 min and the “inhibition zone (IZ)” value (Candida albicans [20]) was 18 mm.
With `Cc1cc2nc(-c3c(I)cc(C(=O)N[C@@H](C)C(=O)N[C@@H](Cc4ccc(O)cc4)C(=O)NCC(=O)O)cc3I)[nH]c2cc1C` the “inhibition zone (IZ)” value (Escherichia coli [1]) was 18 mm, the MIC (Escherichia coli [2]) was 12.5 µg/mL (≈ 15.4 µM) and the Time (Eudrilus [3]) was 26.25 min. The “inhibition zone (IZ)” value (Aspergillus niger) was 15 mm, the “inhibition zone (IZ)” value (Pseudomonas aeruginosa [4]) was 23 mm and the “inhibition zone (IZ)” value (Staphylococcus aureus [5]) was 13 mm. It also gave an MIC (Staphylococcus aureus [6]) of 12.5 µg/mL (≈ 15.4 µM), a TIME [7] of 0.676 h and a Time (Pontoscolex corethrurus [8]) of 35.42 min. For the same molecule, the Time (Eudrilus [9]) was 45.22 min, the “inhibition zone (IZ)” value (Bacillus subtilis [10]) was 16 mm and the “inhibition zone (IZ)” value (Microsporum audouinii [11]) was 9 mm. The “inhibition zone (IZ)” value (Trichophyton benhamiae [12]) was 15 mm, the MIC (Candida albicans [13]) was 6 µg/mL (≈ 7.41 µM) and the TIME [14] was 0.454 h. The MIC (Microsporum audouinii [15]) was 12.5 µg/mL (≈ 15.4 µM), the MIC (Pseudomonas aeruginosa [16]) was 6 µg/mL (≈ 7.41 µM) and the MIC (Trichophyton benhamiae [17]) was 12.5 µg/mL (≈ 15.4 µM). The MIC (Bacillus subtilis [18]) was 6 µg/mL (≈ 7.41 µM), the Time (Pontoscolex corethrurus [19]) was 47.45 min and the “inhibition zone (IZ)” value (Candida albicans [20]) was 16 mm.
For `COC1=CC(=O)C[C@@H](C)[C@]12Oc1c(Cl)c(OC)cc(OC)c1C2=O` [GRISEOFULVIN], the “inhibition zone (IZ)” value (Aspergillus niger) was 18 mm, the “inhibition zone (IZ)” value (Microsporum audouinii [11]) was 17 mm and the “inhibition zone (IZ)” value (Trichophyton benhamiae [12]) was 20 mm. For the same molecule, the MIC (Candida albicans [13]) was 6 µg/mL (≈ 17 µM), the MIC (Microsporum audouinii [15]) was 6 µg/mL (≈ 17 µM) and the MIC (Trichophyton benhamiae [17]) was 6 µg/mL (≈ 17 µM). For the same molecule, the “inhibition zone (IZ)” value (Candida albicans [20]) was 20 mm.
`COC(=O)Nc1nc2cc(C(=O)c3ccccc3)ccc2[nH]1` [MEBENDAZOLE] gave a Time (Eudrilus [3]) of 13.54 min, a TIME [7] of 0.382 h and a Time (Pontoscolex corethrurus [8]) of 17.85 min. For the same molecule, the Time (Eudrilus [9]) was 24.05 min, the TIME [14] was 0.231 h and the Time (Pontoscolex corethrurus [19]) was 29.64 min.
For `O=C(O)c1cn(C2CC2)c2cc(N3CCNCC3)c(F)cc2c1=O` [CIPROFLOXACIN], the MIC (Escherichia coli [2]) was 12.5 µg/mL (≈ 37.7 µM), the “inhibition zone (IZ)” value (Pseudomonas aeruginosa [4]) was 25 mm and the “inhibition zone (IZ)” value (Staphylococcus aureus [5]) was 20 mm. The MIC (Staphylococcus aureus [6]) was 12.5 µg/mL (≈ 37.7 µM), the “inhibition zone (IZ)” value (Bacillus subtilis [10]) was 20 mm and the MIC (Pseudomonas aeruginosa [16]) was 6 µg/mL (≈ 18.1 µM). The MIC (Bacillus subtilis [18]) was 6 µg/mL (≈ 18.1 µM).

Source: ChEMBL document CHEMBL1146375, “Synthetic studies on novel benzimidazolopeptides with antimicrobial, cytotoxic and anthelmintic potential” (2007)
